According to ChEMBL document CHEMBL2157870 (J Med Chem, 2012):
Values after ≈ are worked out from the molar mass of the structure shown.

Tests used:
[1] = test system: Mus musculus; test: AUC (0 to infinity) in CD1 mouse at 20 mg/kg, po; assay type: ADME, organism-based, Plasma; design: time infinity, dose 20 mg/kg, route oral; conditions: in vivo
Procedure, shortened: (§1)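 Female CD-1 mice, 8 weeks old, were given a single oral gavage dose as a suspension in 0.5% methylcellulose in sterile water. Blood was taken from three mice per time point (5 min–24 hr) into K3EDTA and processed to plasma. After acetonitrile protein precipitation, samples were analysed by LC-MS/MS with a warfarin internal standard. Noncompartmental analysis used linear-up/log-down trapezoidal AUC and at least three non-zero concentrations after Tmax.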

[2] = test system: Mus musculus; test: Cmax in CD1 mouse at 20 mg/kg, po; assay type: ADME, organism-based; design: dose 20 mg/kg, route oral; conditions: in vivo; procedure, shortened: as §1
[3] = Apparent volume of distribution during terminal phase in CD1 mouse at 200 mg/kg, po; assay type: ADME, organism-based; design: dose 200 mg/kg, route oral; conditions: in vivo, read-out: Vz/F; procedure, shortened: as §1
[4] = Solubility of the compound in PBS at 10 mM after 18 hrs by UV spectroscopic analysis; assay type: physicochemical
[5] = test system: Mus musculus; test: Cmax in CD1 mouse at 200 mg/kg, po; assay type: ADME, organism-based; design: dose 200 mg/kg, route oral; conditions: in vivo; procedure, shortened: as §1
[6] = test system: Mus musculus; test: Tmax in CD1 mouse at 20 mg/kg, po; assay type: ADME, organism-based; design: dose 20 mg/kg, route oral; conditions: in vivo; procedure, shortened: as §1
[7] = Intrinsic clearance in […] mouse liver microsomes at 2 mM; assay type: ADME, Microsome; conditions: read-out: CLH
[8] = test system: Mus musculus; test: Tmax in CD1 mouse at 500 mg/kg, po; assay type: ADME, organism-based; design: dose 500 mg/kg, route oral; conditions: in vivo; procedure, shortened: as §1
[9] = target: Voltage-gated inwardly rectifying potassium channel KCNH2 (Homo sapiens, UniProt Q12809); test: Inhibition of human ERG by patch clamp assay
[10] = test system: Mus musculus; test: Tmax in CD1 mouse at 200 mg/kg, po; assay type: ADME, organism-based; design: dose 200 mg/kg, route oral; conditions: in vivo; procedure, shortened: as §1
[11] = test system: Mus musculus; test: AUC (0 to infinity) in CD1 mouse at 200 mg/kg, po; assay type: ADME, organism-based, Plasma; design: time infinity, dose 200 mg/kg, route oral; conditions: in vivo; procedure, shortened: as §1
[12] = target: T1, CYP2D6 (Homo sapiens, UniProt P10635); test: Inhibition of CYP2D6 in human liver microsomes at 10 uM after 20 mins by LC-MS/MS analysis relative to control; values are per cent of control
[13] = target: T1, CYP2D6; test: Inhibition of CYP2D6 in human liver microsomes at 1 uM after 20 mins by LC-MS/MS analysis relative to control; values are per cent of control
[14] = test system: BJ; test: Cytotoxicity against human BJ cells at 25 uM after 72 hrs by celltiter-glo assay; assay type: cell-based
[15] = test system: Plasmodium berghei; test: Antimalarial activity against Plasmodium berghei NK-65 infected in ICR mouse assessed as survival rate at 200 mg/kg, po administered day 3, 4 and 5 post infection; assay type: functional
Procedure, shortened: (§2)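 Female Swiss outbred ICR mice, 15–20 g, given 1 X 10^6 P. berghei NK-65 infected red cells from donor mice in plasma at day 0 (modified Thompson's test). Patent infection confirmed by tail blood smear on day 3. Oral single daily doses in 0.5% HEC on days 3, 4, 5. Vehicle controls. Survival recorded daily to day 30. Parasitemia from Giemsa thin films on days 3, 6, 13, 20, 27, counting ≥1000 cells.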

[16] = test system: hERG; test: Therapeutic index, ratio of IC50 for human ERG to EC50 for Plasmodium falciparum K1; conditions: read-out: Ratio IC50/EC50
[17] = test system: Plasmodium falciparum; test: Antimalarial activity against Plasmodium falciparum 3D7 after 72 hrs by MSF assay; assay type: functional, organism-based; conditions: 3D7, 72 h
[18] = test system: Mus musculus; test: AUC (0 to infinity) in CD1 mouse at 500 mg/kg, po; assay type: ADME, organism-based, Plasma; design: time infinity, dose 500 mg/kg, route oral; conditions: in vivo; procedure, shortened: as §1
[19] = test system: Mus musculus; test: (§3) Apparent volume of distribution during terminal phase in CD1 mouse at 500 mg/kg, po; assay type: ADME, organism-based; design: dose 500 mg/kg, route oral; conditions: mouse, in vivo; procedure, shortened: as §1
[20] = Permeability of the compound at 10 uM at pH 7.4 by PAMPA; assay type: ADME; conditions: pH 7.4, 10 µM
Procedure, shortened: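 PAMPA: diluted compound in system solution buffer at pH 7.4 was placed in the donor well over a GIT-lipid-painted membrane, with acceptor solution buffer in the acceptor well. The sandwich was stirred for 30 min with the aqueous boundary layer set to 40 μm. Triplicate.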

[21] = test system: Plasmodium berghei; test: Antimalarial activity against Plasmodium berghei NK-65 infected in ICR mouse assessed as survival rate at 100 mg/kg, po administered day 3, 4 and 5 post infection; assay type: functional; procedure, shortened: as §2
[22] = test system: Plasmodium berghei; test: Antimalarial activity against Plasmodium berghei NK-65 infected in ICR mouse assessed as parasitemia level at 200 mg/kg, po administered day 3, 4 and 5 post infection measured up to day 30 by Geimsa staining; assay type: functional; procedure, shortened: as §2
[23] = test system: Plasmodium falciparum; test: Antimalarial activity against Plasmodium falciparum K1 after 72 hrs by MSF assay; assay type: functional, organism-based; conditions: K1, 72 h
[24] = test system: Raji; test: Cytotoxicity against human Raji cells at 25 uM after 72 hrs by celltiter-glo assay; assay type: cell-based
[25] = test system: HEK293; test: Cytotoxicity against human HEK293 cells at 25 uM after 72 hrs by celltiter-glo assay; assay type: cell-based; conditions: hek293, 72 h
[26] = test system: HepG2; test: Cytotoxicity against human HepG2 cells at 25 uM after 72 hrs by celltiter-glo assay; assay type: cell-based; conditions: hepg2, 72 h
[27] = test system: Mus musculus; test: Cmax in CD1 mouse at 500 mg/kg, po; assay type: ADME, organism-based; design: dose 500 mg/kg, route oral; conditions: in vivo; procedure, shortened: as §1
[28] = (§4) Apparent volume of distribution during terminal phase in CD1 mouse at 20 mg/kg, po; assay type: ADME, organism-based; design: dose 20 mg/kg, route oral; conditions: CD1, mouse, in vivo, read-out: Vz/F; procedure, shortened: as §1
[29] = test system: Plasmodium berghei; test: Antimalarial activity against Plasmodium berghei NK-65 infected in ICR mouse assessed as parasitemia level at 100 mg/kg, po administered day 3, 4 and 5 post infection measured up to day 30 by Geimsa staining; assay type: functional; procedure, shortened: as §2
[30] = test system: Plasmodium berghei; test: Antimalarial activity against Plasmodium berghei NK-65 infected in ICR mouse assessed as parasitemia level at 100 mg/kg, po administered day 3, 4 and 5 post infection measured on day 6 by Geimsa staining; assay type: functional; procedure, shortened: as §2
[31] = test system: Plasmodium berghei; test: Antimalarial activity against Plasmodium berghei NK-65 infected in ICR mouse assessed as parasitemia level at 200 mg/kg, po administered day 3, 4 and 5 post infection measured on day 6 by Geimsa staining; assay type: functional; procedure, shortened: as §2
[32] = test system: Plasmodium berghei; test: Antimalarial activity against Plasmodium berghei NK-65 infected in ICR mouse assessed as parasitemia level at 200 mg/kg, po administered day 3, 4 and 5 post infection measured on day 13 by Geimsa staining; assay type: functional; procedure, shortened: as §2
[33] = test system: Plasmodium berghei; test: Antimalarial activity against Plasmodium berghei NK-65 infected in ICR mouse assessed as parasitemia level at 200 mg/kg, po administered day 3, 4 and 5 post infection measured on day 20 by Geimsa staining; assay type: functional; procedure, shortened: as §2
[34] = target: T2, ATP-sensitive inward rectifier potassium channel 11 (Homo sapiens, UniProt Q14654); test: Inhibition of Kir6.2 by patch clamp assay
T2 sequence (Q14654 whole entry): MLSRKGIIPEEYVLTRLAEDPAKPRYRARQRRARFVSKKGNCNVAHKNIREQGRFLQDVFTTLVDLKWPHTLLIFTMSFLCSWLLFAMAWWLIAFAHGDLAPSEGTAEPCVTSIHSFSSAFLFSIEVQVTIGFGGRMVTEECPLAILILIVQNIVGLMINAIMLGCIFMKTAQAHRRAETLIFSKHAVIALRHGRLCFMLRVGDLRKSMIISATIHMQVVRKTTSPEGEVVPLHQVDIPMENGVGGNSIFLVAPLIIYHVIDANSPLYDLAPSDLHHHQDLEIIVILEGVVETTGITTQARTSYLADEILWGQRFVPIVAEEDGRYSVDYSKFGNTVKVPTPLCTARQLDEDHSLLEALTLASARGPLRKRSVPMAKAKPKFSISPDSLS

[35] = as §3; assay type: ADME, organism-based; design: dose 500 mg/kg, route oral; conditions: CD1, mouse, in vivo, read-out: Vz/F; procedure, shortened: as §1
[36] = test system: Mus musculus; test: as §4; assay type: ADME, organism-based; design: dose 20 mg/kg, route oral; conditions: mouse, in vivo; procedure, shortened: as §1

T1 sequence (P10635 whole entry): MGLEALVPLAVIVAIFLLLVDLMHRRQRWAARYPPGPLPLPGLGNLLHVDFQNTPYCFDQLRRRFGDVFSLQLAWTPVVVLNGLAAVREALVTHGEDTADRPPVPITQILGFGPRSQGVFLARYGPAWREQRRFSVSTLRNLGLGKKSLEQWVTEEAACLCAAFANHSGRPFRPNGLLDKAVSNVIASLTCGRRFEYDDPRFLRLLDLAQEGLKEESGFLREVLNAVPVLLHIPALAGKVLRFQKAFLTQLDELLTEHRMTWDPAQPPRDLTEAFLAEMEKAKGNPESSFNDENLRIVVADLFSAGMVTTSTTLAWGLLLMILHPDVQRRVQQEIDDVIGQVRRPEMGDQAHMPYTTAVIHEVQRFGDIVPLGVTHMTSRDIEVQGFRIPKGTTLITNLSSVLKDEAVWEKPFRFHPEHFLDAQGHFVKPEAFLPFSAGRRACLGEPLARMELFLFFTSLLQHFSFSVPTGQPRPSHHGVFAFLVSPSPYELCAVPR
Voltage-gated inwardly rectifying potassium channel KCNH2, sequence (Q12809 whole entry): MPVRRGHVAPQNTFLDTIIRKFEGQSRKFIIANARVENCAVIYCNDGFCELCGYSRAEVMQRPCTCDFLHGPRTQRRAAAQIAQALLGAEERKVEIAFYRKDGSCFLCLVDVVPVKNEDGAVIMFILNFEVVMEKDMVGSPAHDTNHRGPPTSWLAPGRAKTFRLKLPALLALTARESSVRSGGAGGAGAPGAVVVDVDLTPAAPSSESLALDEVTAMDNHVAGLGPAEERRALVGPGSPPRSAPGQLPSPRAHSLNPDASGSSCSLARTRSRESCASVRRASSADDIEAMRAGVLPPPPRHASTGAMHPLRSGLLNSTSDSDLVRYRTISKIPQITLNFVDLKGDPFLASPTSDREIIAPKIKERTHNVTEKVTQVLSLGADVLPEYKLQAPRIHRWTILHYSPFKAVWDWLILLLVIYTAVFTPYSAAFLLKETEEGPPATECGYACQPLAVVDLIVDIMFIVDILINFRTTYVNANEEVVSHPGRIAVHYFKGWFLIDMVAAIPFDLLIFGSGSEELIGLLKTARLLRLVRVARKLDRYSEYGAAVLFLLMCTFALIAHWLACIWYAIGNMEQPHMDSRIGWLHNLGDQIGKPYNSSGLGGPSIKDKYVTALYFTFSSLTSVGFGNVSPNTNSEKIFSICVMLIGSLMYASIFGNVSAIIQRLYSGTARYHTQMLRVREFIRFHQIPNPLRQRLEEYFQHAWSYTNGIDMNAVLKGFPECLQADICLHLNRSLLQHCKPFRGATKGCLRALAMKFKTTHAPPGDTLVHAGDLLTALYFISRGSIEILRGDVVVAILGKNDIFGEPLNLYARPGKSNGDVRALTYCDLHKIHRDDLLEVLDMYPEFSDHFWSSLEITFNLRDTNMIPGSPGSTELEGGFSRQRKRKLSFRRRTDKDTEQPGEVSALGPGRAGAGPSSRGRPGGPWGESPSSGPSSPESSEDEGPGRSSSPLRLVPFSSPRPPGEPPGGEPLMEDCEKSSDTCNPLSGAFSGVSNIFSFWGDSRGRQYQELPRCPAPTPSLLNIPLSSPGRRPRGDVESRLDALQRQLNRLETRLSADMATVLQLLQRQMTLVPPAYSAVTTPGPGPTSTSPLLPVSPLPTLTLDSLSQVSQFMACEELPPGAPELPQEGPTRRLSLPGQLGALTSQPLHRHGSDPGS

Compound | AUC [1] | Cmax [2] | Vd/F [3] | solubility at 18 h, 10000 µM [4] | Cmax [5] | Tmax [6] | Tmax [8] | Tmax [10] | AUC [11] | % activity remaining at 20 min, 10 µM [12] | % activity remaining at 20 min, 1 µM [13] | Activity [14] | EC90 [17] | AUC [18] | Vz/F [19] | EC90 [23] | Activity [24] | Activity [25] | Activity [26] | Cmax [27] | other results
O=C(CCc1ccccc1)c1ccccc1OCC(O)CN1CCN(C(c2ccccc2)c2ccccc2)CC1 (stereo unspecified) | 249 nM·h | 73.7 nM | 603 L/kg | 0.1 µM (≈ 0.0535 µg/mL) | 667 nM | 60 min | 60 min | 30 min | 3.1 µM·h | 59% | 76% | Non-toxic | 90 nM | 3.37 µM·h | 2020 L/kg | 100 nM | Non-toxic | Non-toxic | Non-toxic | 598 nM | CLint scaled [7]: 70 mL/min/kg; IC50 [9]: 2600 nM; MST [15]: 7 days; selectivity ratio [16]: 26; permeability [20]: 2.3 ×10⁻⁶ cm/s; MST [21]: 7 days; Activity [22]: 55.3%; Vd/F [28]: 318 L/kg; Activity [29]: 53.6%
O=C(CCc1ccccc1)c1ccccc1OCC(O)CN1CCC(c2ccccc2)CC1 (stereo unspecified) | 224 nM·h | 69.6 nM | 278 L/kg | 7.3 µM (≈ 3.24 µg/mL) | 1620 nM | 18 min | 30 min | 30 min | 6.8 µM·h | 31% | 78% | Non-toxic | 750 nM | 15.3 µM·h |  | 240 nM | Non-toxic | Non-toxic | Non-toxic | 1750 nM | Activity [30]: 33.3%; Activity [31]: 44.5%; Activity [32]: 28.4%; Activity [33]: 50.4%; IC50 [34]: > 5 µM; Vd/F [35]: 623 L/kg; permeability [20]: 490 ×10⁻⁶ cm/s; MST [21]: 9 days; Vz/F [36]: 1093.3 L/kg
O=C(CCc1ccc(F)cc1)c1ccccc1OCC(O)CN1CCN(C(c2ccccc2)c2ccccc2)CC1 (stereo unspecified) | 298 nM·h | 92.4 nM | 288 L/kg | 0.6 µM (≈ 0.332 µg/mL) | 1140 nM | 30 min | 30 min | 60 min | 5.67 µM·h | 76% | 83% | Non-toxic | 450 nM | 4.08 µM·h | 1758 L/kg | 210 nM | Non-toxic | Non-toxic | Non-toxic | 861 nM | EC50 [17]: 160 nM; permeability ([20]; BLD = below limit of detection): BLD; EC50 [23]: 100 nM; Vd/F [28]: 370 L/kg
